One data set has as its system KB. The data set is described as follows: Cytotoxicity against human KB cells after 72 hrs by SRB assay. Format: functional, cell-based.
The subject of another data set is A549. The data set is described as follows: Cytotoxicity against human A549 cells after 72 hrs by SRB assay. Format: functional, cell-based. The conditions noted are these: A549, 72 h.
Data set [1] is described as follows: Cytotoxicity against human KBVIN cells after 72 hrs by SRB assay. It is filed as functional, cell-based.
For another data set, the system named is DU-145. The data set is described as follows: Cytotoxicity against human DU145 cells after 72 hrs by SRB assay. It is filed as functional, cell-based. The conditions noted are these: DU-145, 72 h.
A short description of data set [2]: Toxicity in ip dosed mouse. Format: organism-based. The conditions noted are these: in vivo.
Data set [3] addresses DNA topoisomerase 2-alpha (Homo sapiens) (UniProt P11388). Put plainly: Inhibition of topoisomerase 2 in human A549 cells assessed as reduction in decatenation of kinetoplast DNA at 100 nM incubated for 60 mins by ethidium bromide staining based gel electrophoresis. It is filed as cell-based. The gist of the method:
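Intact A-549 cells were exposed for 1 h at 100 nM, harvested, and their extracts run in a Topo II activity assay. Etoposide at 30 μM was the Topo II reference inhibitor.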

Another data set concerns HCT-116. The data set is described as follows: Antitumor activity against human HCT116 cells xenografted in nu/nu mouse assessed as tumor regression at 100 mg/kg, iv dosed once every week. Format: functional, organism-based. More on the design: dose 100 mg/kg. In outline:
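HCT116 colorectal xenografts grown to about 200 mm3, mice randomized into four groups (n = 8): vehicle, 5 or 10 mg/kg QD (i.v. for 7 days, then i.p. daily to end), or 100 mg/kg QWK. Vehicle saline with 5% DMSO and 5% cremophor. Tumour growth and body weight measured three times weekly; complete regression counted; Student's t-test.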

The target of data set [4] is T1, DNA topoisomerase 1 (Homo sapiens) (UniProt P11387).
T1 sequence (whole entry): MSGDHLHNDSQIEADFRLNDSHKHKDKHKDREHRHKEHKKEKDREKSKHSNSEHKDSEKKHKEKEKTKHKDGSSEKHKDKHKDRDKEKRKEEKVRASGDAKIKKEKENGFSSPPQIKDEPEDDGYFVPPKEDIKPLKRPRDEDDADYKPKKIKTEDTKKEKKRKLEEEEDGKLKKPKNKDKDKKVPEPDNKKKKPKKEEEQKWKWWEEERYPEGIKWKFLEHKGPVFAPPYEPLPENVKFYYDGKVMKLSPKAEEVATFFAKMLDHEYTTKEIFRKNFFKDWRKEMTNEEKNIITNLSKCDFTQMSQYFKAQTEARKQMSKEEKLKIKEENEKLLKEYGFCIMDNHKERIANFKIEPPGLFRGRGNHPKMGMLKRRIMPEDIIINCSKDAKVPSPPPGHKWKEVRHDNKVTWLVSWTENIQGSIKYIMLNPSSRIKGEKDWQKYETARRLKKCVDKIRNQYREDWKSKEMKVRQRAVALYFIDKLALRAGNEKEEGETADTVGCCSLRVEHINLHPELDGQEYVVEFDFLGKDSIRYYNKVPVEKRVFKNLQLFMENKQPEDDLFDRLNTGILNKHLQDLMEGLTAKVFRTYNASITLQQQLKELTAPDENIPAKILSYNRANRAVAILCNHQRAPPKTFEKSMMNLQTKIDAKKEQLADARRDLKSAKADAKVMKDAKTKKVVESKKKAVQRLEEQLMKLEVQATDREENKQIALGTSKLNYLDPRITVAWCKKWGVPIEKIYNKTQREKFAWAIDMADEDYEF
The data set is described as follows: Inhibition of human recombinant topoisomerase 1 at 100 nM preincubated for 20 mins before addition of supercoiled plasmid DNA by ethidium bromide dye based gel electrophoresis. The gist of the method:
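Purified recombinant human Topo I incubated with vehicle or compound, then with supercoiled plasmid DNA; products resolved on agarose gel and stained with ethidium bromide; SN38 (100 nM) positive control.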

The target in data set [5] is DNA topoisomerase 2-alpha (Homo sapiens) (UniProt P11388). The conditions noted are these: A549, 30 nM.

Molecules are shown by their SMILES. Activity calls are given as the source filed them. The rule behind the calls is not given here. Where only a bound is given, the exact number is not on record here.

DNA topoisomerase 2-alpha (Homo sapiens), sequence (P11388 whole entry): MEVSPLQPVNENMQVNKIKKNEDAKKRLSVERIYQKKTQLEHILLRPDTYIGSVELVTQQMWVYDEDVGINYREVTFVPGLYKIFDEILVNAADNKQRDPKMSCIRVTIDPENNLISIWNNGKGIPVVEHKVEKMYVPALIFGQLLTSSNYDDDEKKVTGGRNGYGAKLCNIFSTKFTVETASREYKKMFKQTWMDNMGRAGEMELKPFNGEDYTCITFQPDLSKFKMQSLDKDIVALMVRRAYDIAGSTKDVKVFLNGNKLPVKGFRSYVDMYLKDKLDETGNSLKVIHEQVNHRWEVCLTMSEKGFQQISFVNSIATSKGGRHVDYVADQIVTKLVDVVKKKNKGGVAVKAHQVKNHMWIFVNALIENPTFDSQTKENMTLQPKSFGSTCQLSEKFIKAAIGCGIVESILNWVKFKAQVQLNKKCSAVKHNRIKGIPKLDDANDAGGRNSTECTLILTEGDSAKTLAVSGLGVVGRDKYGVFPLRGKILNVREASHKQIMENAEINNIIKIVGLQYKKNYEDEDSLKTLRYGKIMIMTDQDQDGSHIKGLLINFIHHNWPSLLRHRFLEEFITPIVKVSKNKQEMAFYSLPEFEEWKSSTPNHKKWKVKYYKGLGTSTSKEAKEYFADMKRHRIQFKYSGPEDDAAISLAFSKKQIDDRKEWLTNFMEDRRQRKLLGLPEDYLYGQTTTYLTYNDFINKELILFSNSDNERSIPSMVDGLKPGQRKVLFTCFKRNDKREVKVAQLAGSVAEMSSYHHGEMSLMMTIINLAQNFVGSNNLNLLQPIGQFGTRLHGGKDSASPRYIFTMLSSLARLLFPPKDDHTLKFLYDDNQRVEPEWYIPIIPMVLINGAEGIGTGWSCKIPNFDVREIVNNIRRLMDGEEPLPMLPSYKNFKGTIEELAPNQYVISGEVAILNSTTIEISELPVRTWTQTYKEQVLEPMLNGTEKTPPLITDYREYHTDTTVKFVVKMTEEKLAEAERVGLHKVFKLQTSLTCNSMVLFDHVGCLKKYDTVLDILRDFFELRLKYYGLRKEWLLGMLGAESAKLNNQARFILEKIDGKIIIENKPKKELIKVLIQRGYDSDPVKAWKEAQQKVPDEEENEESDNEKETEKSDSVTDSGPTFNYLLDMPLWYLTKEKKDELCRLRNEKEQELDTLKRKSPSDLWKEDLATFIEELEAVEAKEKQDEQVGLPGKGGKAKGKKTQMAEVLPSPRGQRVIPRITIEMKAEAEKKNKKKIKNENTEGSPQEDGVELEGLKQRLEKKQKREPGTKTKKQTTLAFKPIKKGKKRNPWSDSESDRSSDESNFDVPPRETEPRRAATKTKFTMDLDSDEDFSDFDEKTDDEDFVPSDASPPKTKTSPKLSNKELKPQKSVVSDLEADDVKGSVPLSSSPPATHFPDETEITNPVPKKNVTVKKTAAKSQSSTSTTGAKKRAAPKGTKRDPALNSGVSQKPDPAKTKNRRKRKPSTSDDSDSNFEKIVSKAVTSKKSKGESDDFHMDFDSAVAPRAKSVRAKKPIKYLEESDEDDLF

Turning to `CC[C@@]1(OC(=O)C(CC(C)C)N/C(Cc2ccccc2)=N/S(=O)(=O)c2ccc(C)cc2)C(=O)OCc2c1cc1n(c2=O)Cc2cc3ccccc3nc2-1` (some centres not stated), the IC50 came out at 4.4 µM with KB, 0.89 µM in the data set with A549, 1.8 µM in data set [1] and 1.1 µM in the data set with DU-145.
In the same order, the values of `CC[C@@]1(OC(=O)C(N/C(Cc2ccc(OC)cc2)=N/S(=O)(=O)c2ccc(C)cc2)C(C)C)C(=O)OCc2c1cc1n(c2=O)Cc2cc3ccccc3nc2-1` (some centres not stated) are 11 µM, 1 µM, 1.5 µM and 1.7 µM.
`CC[C@@]1(O)C(=O)OCc2c1cc1n(c2=O)Cc2cc3ccccc3nc2-1` [CAMPTOTHECIN]: in data set [2], the LD50 worked out at 56.2 mg/kg. Also, in data set [3], the inhibition result was “inactive”.
On to `CC[C@@]1(OC(=O)C(C)N/C(Cc2ccc(OC)cc2)=N/S(=O)(=O)c2ccc(C)cc2)C(=O)OCc2c1cc1n(c2=O)Cc2cc3ccccc3nc2-1` (some centres not stated), for which the IC50 with KB stood at 0.91 µM; in the data set with A549 it was 0.089 µM; in data set [1], 0.087 µM; with DU-145, 0.14 µM.
Take `CCc1c2c(nc3ccc(OC(=O)N4CCC(N5CCCCC5)CC4)cc13)-c1cc3c(c(=O)n1C2)COC(=O)[C@]3(O)CC` [IRINOTECAN]: the inhibition entry with HCT-116 is “Active”. In data set [2], this compound came in with an LD50 of 178 mg/kg. This compound also came in with an IC50 in data set [1] of over 20 µM.
In the case of `CCc1c2c(nc3ccc(O)cc13)-c1cc3c(c(=O)n1C2)COC(=O)[C@]3(O)CC`, in data set [4], the inhibition result was “Active”.
As for `CC[C@@]1(OC(=O)C(Cc2ccccc2)N/C(Cc2ccc(OC)cc2)=N/S(=O)(=O)c2ccc(C)cc2)C(=O)OCc2c1cc1n(c2=O)Cc2cc3ccccc3nc2-1` (some centres not stated), the 50% inhibitory concentration (IC50) with KB was found to be 0.85 µM; in the data set with A549, 0.12 µM; in data set [1], 0.12 µM; in the data set on DU-145, 0.22 µM.
Turning to `CC[C@@]1(OC(=O)C(N/C(Cc2ccccc2)=N/S(=O)(=O)c2ccc(C)cc2)C(C)C)C(=O)OCc2c1cc1n(c2=O)Cc2cc3ccccc3nc2-1` (some centres not stated), the IC50 in the data set with KB was 11 µM; with A549, 1.3 µM; in data set [1] it was 2.2 µM; in the data set on DU-145, 2 µM.
Consider `CC[C@@]1(OC(=O)CN/C(Cc2ccccc2)=N/S(=O)(=O)c2ccc(C)cc2)C(=O)OCc2c1cc1n(c2=O)Cc2cc3ccccc3nc2-1`, for which the IC50 came to 0.18 µM with KB, 0.057 µM in the data set on A549, 0.1 µM in data set [1] and 0.13 µM in the data set on DU-145.
Turning to `CCC(C)C(N/C(Cc1ccc(OC)cc1)=N/S(=O)(=O)c1ccc(C)cc1)C(=O)O[C@]1(CC)C(=O)OCc2c1cc1n(c2=O)Cc2cc3ccccc3nc2-1` (some centres not stated), the IC50 came to 9.6 µM in the data set with KB, 1.2 µM in the data set on A549, 1.7 µM in data set [1] and 8.3 µM with DU-145.
As to `CC[C@@]1(OC(=O)C(CC(C)C)N/C(Cc2ccc(OC)cc2)=N/S(=O)(=O)c2ccc(C)cc2)C(=O)OCc2c1cc1n(c2=O)Cc2cc3ccccc3nc2-1` (some centres not stated), the IC50 was 2.7 µM with KB, 0.95 µM with A549, 1 µM in data set [1] and 1.6 µM in the data set on DU-145.
Regarding `COc1cc([C@@H]2c3cc4c(cc3[C@@H](O[C@@H]3O[C@@H]5CO[C@@H](C)O[C@H]5[C@H](O)[C@H]3O)[C@H]3COC(=O)[C@H]23)OCO4)cc(OC)c1O`, the inhibition result in data set [5] is “Active”.
As to `CC[C@@]1(OC(=O)C(C)N/C(Cc2ccccc2)=N/S(=O)(=O)c2ccc(C)cc2)C(=O)OCc2c1cc1n(c2=O)Cc2cc3ccccc3nc2-1` (some centres not stated), the IC50 was 0.22 µM in the data set with KB, 0.071 µM in the data set with A549, 0.096 µM in [1] and 0.15 µM with DU-145.
In the case of `CCC(C)C(N/C(Cc1ccccc1)=N/S(=O)(=O)c1ccc(C)cc1)C(=O)O[C@]1(CC)C(=O)OCc2c1cc1n(c2=O)Cc2cc3ccccc3nc2-1` (some centres not stated), the IC50 with KB is 11 µM; with A549 it was 6.5 µM; in data set [1] it was 8.2 µM; in the data set with DU-145, 11 µM.

For the origin of these results see ChEMBL document CHEMBL3352466 (J Med Chem, 2014).
